Assay results published in ChEMBL document CHEMBL4052683, “The discovery of benzoxazine sulfonamide inhibitors of NaV1.7: Tools that bridge efficacy and target engagement” (Bioorg Med Chem Lett, 2017).
The source made the active and inactive calls. The calls are words filed in the database; no cut-off is given here.

Legend:
[1] = Ratio of unbound plasma concentration in C57BL/6 mouse model of histamine-induced pruritus at 30 mg/kg, po to IC50 for mouse Nav1.7 by whole cell voltage clamp method
In short: (§1)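 The formalin arm received 2% formalin subcutaneously into the dorsal hind paw, and total phase II licking and lifting was scored. The pruritus arm was dosed 120 min before histamine (8.15mM, intradermal, nape of neck), and scratch bouts were counted over 0-30 min. Unbound plasma concentration was determined at each dose.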

[2] = AUC (infinity) in mouse at 30 mg/kg, po by LC-MS/MS method; assay type: ADME, organism-based; parameters: dose 30 mg/kg, time infinity, route oral; details: in vivo
[3] = system: Plasma; test: Unbound plasma concentration in C57BL/6 mouse model of histamine-induced pruritus at 30 mg/kg, po; assay type: ADME, organism-based; details: in vivo; in short: as §1
[4] = system: Rattus norvegicus; test: Analgesic activity in Sprague-Dawley rat model of formalin-induced nociception behavior assessed as reduction in formalin-evoked paw flinching at 30 mg/kg, po; assay type: functional
In short: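 Sprague Dawley rats got 10, 30 or 100 mg/kg PO in 30% (w/v) hydroxypropyl β-cyclodextrin, pH 10.0 with KOH. Total phase II formalin-induced flinches were counted. Morphine sulfate 2 mg/kg SC served as control. Unbound plasma levels were measured and compared with the rat NaV1.7 IC50.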

[5] = biological target: Histamine H2 receptor (Homo sapiens) (UniProt P25021); test: Displacement of [125I]APT from human recombinant histamine H2 receptor expressed in CHO cells at 10 uM by radioligand displacement assay; assay type: cell-based
[6] = system: Plasma; test: Unbound plasma concentration in C57BL/6 mouse model of histamine-induced pruritus at 100 mg/kg, po; assay type: ADME, organism-based; details: in vivo; in short: as §1

Histamine H2 receptor (Homo sapiens), sequence (P25021 whole entry): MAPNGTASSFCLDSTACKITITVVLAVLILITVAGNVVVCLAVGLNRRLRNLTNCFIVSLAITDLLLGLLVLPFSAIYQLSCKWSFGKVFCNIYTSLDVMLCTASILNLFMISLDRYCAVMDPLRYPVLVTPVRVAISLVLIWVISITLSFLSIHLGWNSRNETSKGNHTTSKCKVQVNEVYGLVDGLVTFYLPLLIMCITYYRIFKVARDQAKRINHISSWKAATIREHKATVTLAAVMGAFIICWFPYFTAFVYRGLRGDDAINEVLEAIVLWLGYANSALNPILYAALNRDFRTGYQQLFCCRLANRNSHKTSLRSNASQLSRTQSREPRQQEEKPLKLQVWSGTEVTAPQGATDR

- AUC(0-inf) [2]: 790 µM·h
- Cp(f) [3]: 370 nM
- inhibition [5]: inactive
- Cp(f) [6]: 680 nM
Compound: N#Cc1cc(C(F)(F)F)ccc1N1CCOc2cc(S(=O)(=O)Nc3nccs3)c(F)cc21
- Ratio [1]: 6
- MPE [4]: 39%
